Bioassay records (PubChem)
Hits are enriched below; roughly 2% of the tested compounds scored in any of these assays.
CHRM5 PAM = CHRM5 positive allosteric modulation; AID 624038; actives 0.3% (n = 360,000); CHO-K1 hM5, Fluo-8 calcium, ACh EC20 PAM; 0% = ACh EC20, 100% = ACh EC100; activation, % at 3 µM;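 active means activation above the run cutoff, the mean activation of all test compounds plus 3 SD, cut at about 18% in these data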
Target sequence (P08912 whole entry, looked up): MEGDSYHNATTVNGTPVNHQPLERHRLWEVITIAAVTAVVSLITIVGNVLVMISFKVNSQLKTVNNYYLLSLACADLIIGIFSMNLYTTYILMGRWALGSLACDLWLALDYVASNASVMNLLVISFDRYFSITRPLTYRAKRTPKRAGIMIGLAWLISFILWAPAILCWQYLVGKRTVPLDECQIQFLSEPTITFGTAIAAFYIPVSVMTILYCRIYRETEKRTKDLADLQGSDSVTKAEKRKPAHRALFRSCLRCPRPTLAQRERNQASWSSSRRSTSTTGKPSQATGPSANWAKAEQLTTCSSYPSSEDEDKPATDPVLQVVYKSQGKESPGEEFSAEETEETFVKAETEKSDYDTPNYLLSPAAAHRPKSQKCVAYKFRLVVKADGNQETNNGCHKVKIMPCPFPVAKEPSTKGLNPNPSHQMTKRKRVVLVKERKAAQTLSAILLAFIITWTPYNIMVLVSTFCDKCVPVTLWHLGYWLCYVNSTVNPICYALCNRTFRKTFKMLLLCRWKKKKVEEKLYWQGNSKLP
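Assay system: CHO-K1 hM5 cells. Also added: acetylcholine at EC20 concentration, added after compound. Dosing: 3 µM, single dose. Times: compound preincubation 140 s before EC20 acetylcholine addition. Signal: Fluo-8 calcium fluorescence. Measure: % activation relative to EC20 and EC100 ACh responses. Repeats: singlicate, one well per test compound.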
M1 ag = human M1 muscarinic receptor agonism; actives 0.33% (n = 360,000); AID 588814; activation, % at 3 µM; CHO-K1 hM1, Fluo-8 calcium fluorescence, agonist mode; 0% DMSO, 100% acetylcholine EC100;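 active means activation above the run's mean compound activation plus 3 SD, cut at about 16% in these data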;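 further: peak over basal fluorescence ratio within a 140 s kinetic read after compound addition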
CHRM1 PAM = potentiates human M1 receptor response to acetylcholine. AID 588819. CHO-K1 hM1, Fluo-8 calcium fluorescence, ACh EC20; 0% = ACh EC20, 100% = maximal ACh. activation, % at 3 µM. actives 0.088% (n = 360,000); in the data active means activation above about 19%, passing the limit was not always enough
CHRM5 antagonist = blocks acetylcholine activation of human M5 receptor. P08912. CHO-hM5 cells, Fluo-8 calcium fluorescence, ACh EC80. inhibition, % at 3 µM. actives 0.59% (n = 360,000);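 active means inhibition above a per-plate cutoff, the mean of that plate's test compounds plus 3 SD, cut at about 27% in these data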
M5 ag = CHRM5 agonism in calcium assay | P08912 | CHO-K1 hM5 cells, Fluo-8 calcium fluorescence; 0% DMSO wells, 100% maximal acetylcholine response | activation, % at 3 µM | actives 0.19% (n = 360,000) | AID 624037;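 active means activation above the run's mean over test compounds plus 3 SD, cut at about 23% in these data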;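 further: signal is peak over basal fluorescence ratio across the kinetic read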
M1 antag = antagonists of human M1 muscarinic receptor. P11229. CHO-K1 hM1, Fluo-8 calcium fluorescence, ACh EC80 antagonist. inhibition, % at 3 µM. actives 1.3% (n = 360,000);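 active means percent inhibition above its own plate's cutoff, namely the mean of that plate's compound wells plus 3 SD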;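 further: peak over basal fluorescence ratio during 140 s after agonist addition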
Each line names hits and unclear results; the compound was inactive in the other large screens.

Cc1nc2c(OCc3ccc(C(F)(F)F)cc3)cccn2c1N(C)CC1CC1	M1 antag 36
O=C(NCc1cc(Cl)cc(Cl)c1)c1csc([C@@H]2O[C@H](CO)[C@H](O)[C@H](O)[C@H]2O)n1	none
COc1ccc(-c2nc3ccccc3n(CC(C)C)c2=O)cc1	none (no result: M1 ag, CHRM1 PAM, M1 antag)
CCN(CC)C(=O)c1cccc(-c2csc(C(C)(O)c3ccc(OC)cc3)n2)c1 (centres undefined)	M1 antag 46
CNC(=O)c1ccc(NC(=O)C2CCN(S(=O)(=O)c3cccc(C(F)(F)F)c3)CC2)cc1	CHRM5 PAM 18.8, M1 antag 29.7
C=C(C)CN(CC)C(=O)COc1ccc(S(=O)(=O)Nc2ccc(OC)cc2)cc1	M1 ag 21
CN(C)CCCN(Cc1ccccc1)C(=S)Nc1cccc(C(F)(F)F)c1	none
CCO[C@H]1C[C@@H](c2ccc(CC)cc2)N(S(=O)(=O)c2ccc(C)cc2)C2CC(c3ccc(CC)cc3)N(S(=O)(=O)c3ccc(C)cc3)CC21 (some centres undefined)	none (no result: M1 ag, CHRM1 PAM, M1 antag)
O=C(c1cc(-c2ccc(Br)cc2)nc2ccccc12)N1CCN(c2ccccc2O)CC1	none
COc1ccc(C(C(=O)OCCN(C)C)c2ccccc2)cc1 (centres undefined)	M1 antag 78
COCCn1c2nc(=O)n(-c3ccccc3)c(=O)c-2nc2ccccc21	M1 ag 56, M5 ag 28
CN(CC(=O)Nc1ccc(OC(F)(F)F)cc1)C(=O)c1ccccc1SCC(=O)N1CCCC1	none
COC(=O)[C@@]12C[C@@H](CC(=O)N3CCN(C(=O)C4CC4)CC3)C(=O)N(Cc3cccc4ccccc34)C1=CCC(C)(C)C2	none (no result: M1 ag, CHRM1 PAM, M1 antag)
CCOC(=O)CSc1nnc(CNC(=O)c2cccc(C)c2)n1C	none
CC(=O)Nc1ccc(Sc2ccc([N+](=O)[O-])o2)cc1	none
CCCCN(C(=O)C1CCCC1)c1c(N)n(CC(C)C)c(=O)[nH]c1=O	CHRM1 PAM 30
COc1ccc(NS(=O)(=O)c2ccc(OCC(=O)N3CCOCC3)cc2)cc1	none
CCN(CC)c1nc(C=Cc2ccc(N(C)C)cc2)c2nccnc2n1	M1 ag 33, CHRM5 antagonist 50, M5 ag 31, M1 antag 46
COc1ccc(CCNC(=O)C(=O)c2c(C)[nH]c3ccccc23)cc1	CHRM5 antagonist 71
NC(c1csc(Nc2nncc3ccccc23)n1)C1CCCCC1 (centres undefined)	none
CCN1CCN(Cc2cccc(Oc3ccc(Cl)cc3)c2)CC1	M1 antag 53.5
CCCS(=O)(=O)NC(=O)C1(C)CCN(C(=O)c2cc(-c3cccs3)oc2C)C1 (centres undefined)	none
Clc1ccc(C[n+]2csc3ccccc32)cc1	none
Cc1ccnc2nc(C(=O)OCCOc3cccc(Br)c3)nn12	CHRM1 PAM 23
CC(=O)Nc1ccc(NC(=O)Cn2cnc3c(nnn3Cc3ccc(F)cc3)c2=O)cc1	M1 ag 16
Cc1cccc(OCC(=O)N(Cc2ccco2)c2c(N)n(Cc3ccccc3)c(=O)[nH]c2=O)c1	none
O=C1NC(=S)NC1=Cc1ccccc1O	M1 ag 19, CHRM5 antagonist 31, M5 ag 110
CCC(C)NC(=O)C1c2ccccc2C(=O)N1Cc1ccccc1OC (centres undefined)	CHRM5 PAM 29.6
CCN(Cc1ccccc1)Cc1ccc(OCc2ccccc2)cc1	M1 antag 35
CCOC(=O)C1(C)CCCN(C(=O)C(c2ccccc2)c2ccccc2)C1 (centres undefined)	none
CC(Oc1ccccc1Cl)C(=O)Nc1ccc(S(=O)(=O)N2CCOCC2)cc1 (centres undefined)	none
CNc1ccc(-c2cccc([N+](=O)[O-])c2)cn1	none
CN(C(=O)COC(=O)Cc1ccc(Br)cc1)c1c(N)n(Cc2ccccc2)c(=O)[nH]c1=O	none
CC(C)C[C@H]1CNC(=S)N1CC1CCN(CCCCc2ccccc2)CC1	M1 antag 51.7
Cc1ccc(CN(C)C(=O)c2ccc(S(=O)(=O)N(C)c3ccccc3)cc2)o1	M1 antag 40
CC(C)OC(=O)N(C)C[C@@H]1OCc2cn(nn2)CCCC(=O)N([C@@H](C)CO)C[C@H]1C	none
C=CCOc1ccc(C(=O)/C=C2/C(=O)Nc3ccccc32)cc1	none
O=C(Nc1cccc(Cl)c1)Nc1nc(-c2ccc(Cl)cc2)cs1	M1 antag 29.5
CCN(CC(=O)Nc1ccc2c(c1)OCCO2)C(=O)COc1ccc(C(C)=O)cc1	none
COc1ccccc1C(O)c1ncc(-c2cccc(C(F)(F)F)c2)[nH]1 (centres undefined)	none
CC1(c2nnnn2-c2ccc3c(c2)OCCO3)CCC(=O)N1CC(F)(F)F (centres undefined)	none (no result: M1 ag, CHRM1 PAM, M1 antag)
O=C(NCc1cccnc1)c1csc([C@H]2C[C@H](O)[C@@H](CO)O2)n1	none
Cc1cc(C)cc(Cn2cc(CN3CC(N4CCCCC4)CS3(=O)=O)nn2)c1 (centres undefined)	none (no result: M1 ag, CHRM1 PAM, M1 antag)
S=C(NCCC(c1ccccc1)c1ccccc1)Nc1ccccc1Cl	none
CC1=CN2C(c3cccc([N+](=O)[O-])c3)=NON(c3ccc(C)cn3)C2C=C1 (centres undefined)	none
Nc1c(N(CCC2=CCCCC2)C(=O)Cc2ccc(F)cc2)c(=O)[nH]c(=O)n1Cc1ccccc1	M1 ag 19
CCOc1ccc(NS(=O)(=O)c2ccc(C(=O)NCC(c3cccs3)N3CCOCC3)cc2)cc1 (centres undefined)	M1 ag 29, M5 ag 50
O=C(Nc1ccc(S(=O)(=O)Nc2ncccn2)cc1)c1ccc(Br)cc1	none
Fc1ccc2[nH]c3c(N4CCc5ccccc5C4)ncnc3c2c1	CHRM5 antagonist 27.3, M1 antag 41.0
CC(C)(C)C(=O)Nc1ccc(Sc2ccc([N+](=O)[O-])cc2)cc1	CHRM5 antagonist 42.7, M1 antag 35.3
O=C(COc1ccc(S(=O)(=O)Nc2ccc(Cl)cc2)cc1)N1CCOCC1	M1 ag 18
Cc1ccccc1Cn1nnc(C(=O)Nc2ccc3c(c2)OCCO3)c1N	none
